Experimental data as given in ChEMBL document CHEMBL1806457, “Synthesis and antimicrobial evaluation of new benzofuran derivatives” (2011).
Values after ≈ are worked out from the molar mass of the structure shown.

Tests used:
Format in all cases: functional
[1] = tested on: Staphylococcus aureus; test: Antibacterial activity against 1 x 10^4 cfu/mL methicillin-resistant Staphylococcus aureus ATCC 700699 after 24 hrs by NCCLS M7-A6 microtiter broth dilution method; conditions: ATCC 700699, 24 h
Procedure, shortened: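 Bacteria pre-cultured in LB broth 24 h at 37 °C. Colonies suspended in sterile saline and adjusted to 0.5 McFarland (625 nm, 1–2 × 10⁸ cfu/mL), then diluted 1:10,000 in LB. Compounds from a 4 mg/mL DMSO stock were two-fold serially diluted across a 96-well plate, 200 down to 0.39 µg/mL. MIC80 was the lowest concentration preventing visible growth (>80% inhibition).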

[2] = tested on: Candida albicans; test: microbe, parasite or virus in culture; conditions: ATCC 6258, 48 h
[3] = tested on: Bacillus subtilis; test: Antibacterial activity against 1 x 10^4 cfu/mL Bacillus subtilis ATCC 33712 after 24 hrs by NCCLS M7-A6 microtiter broth dilution method; conditions: ATCC 33712, 24 h
[4] = tested on: Escherichia coli; test: Antibacterial activity against 1 x 10^4 cfu/mL Escherichia coli ATCC 11303 after 24 hrs by NCCLS M7-A6 microtiter broth dilution method; conditions: ATCC 11303, 24 h
[5] = tested on: Staphylococcus aureus; test: Antibacterial activity against 1 x 10^4 cfu/mL Staphylococcus aureus ATCC 29213 after 24 hrs by NCCLS M7-A6 microtiter broth dilution method; conditions: ATCC 29213, 24 h

| Compound | MIC80 [1] [µg/mL] | MIC80 [2] [µg/mL] | MIC80 [3] [µg/mL] | MIC80 [4] [µg/mL] | MIC80 [5] [µg/mL] |
| --- | --- | --- | --- | --- | --- |
| COc1ccc(-c2oc3ccc(C)cc3c2C(=O)c2cc(OC)cc(OC)c2)cc1 | > 200 | > 200 | > 200 | > 200 | > 200 |
| COc1ccc(C(=O)c2c(-c3ccc(OC)cc3)oc3ccc(C)cc23)cc1 | > 200 | > 200 | > 200 | > 200 | > 200 |
| COc1ccc(-c2oc3ccc(C)cc3c2C(=O)c2cccc(OC)c2OC)cc1 | > 200 | > 200 | > 200 | > 200 | > 200 |
| COc1ccc(-c2oc3ccc(C)cc3c2C(=O)c2cc(OC)c(OC)c(OC)c2)cc1 | > 200 | > 200 | > 200 | > 200 | > 200 |
| COc1ccc(-c2oc3ccc(C)cc3c2C(=O)c2ccc(Cl)cc2)cc1 | > 200 | > 200 | > 200 | > 200 | > 200 |
| COc1ccc(-c2oc3ccc(C)cc3c2C(=O)c2cc(Cl)cc(Cl)c2)cc1 | > 200 | > 200 | > 200 | > 200 | > 200 |
| COc1ccc(-c2oc3ccc(C)cc3c2C(=O)c2cc(F)c(F)cc2Br)cc1 | > 200 | > 200 | > 200 | > 200 | > 200 |
| COc1ccc(-c2oc3ccc(C)cc3c2C(=O)c2ccccc2Br)cc1 | > 200 | > 200 | 0.78 (≈ 1.85 µM) | > 200 | > 200 |
| COc1ccc(-c2oc3ccc(C)cc3c2C(=O)c2ccc(O)cc2)cc1 | 0.78 (≈ 2.18 µM) | > 200 | 0.78 (≈ 2.18 µM) | 0.78 (≈ 2.18 µM) | < 0.39 |
| COc1ccc(-c2oc3ccc(C)cc3c2C(=O)c2ccc(O)c(C)c2)cc1 | 0.78 (≈ 2.09 µM) | > 200 | 1.56 (≈ 4.19 µM) | 0.78 (≈ 2.09 µM) | 0.78 (≈ 2.09 µM) |
| COc1ccc(-c2oc3ccc(C)cc3c2C(=O)c2cc(O)cc(OC)c2)cc1 | 0.78 (≈ 2.01 µM) | > 200 | 0.78 (≈ 2.01 µM) | 0.78 (≈ 2.01 µM) | < 0.39 |
| COc1ccc(-c2oc3ccc(C)cc3c2C(=O)c2cccc(OC)c2O)cc1 | > 200 | > 200 | > 200 | > 200 | > 200 |
| COc1ccc(-c2oc3ccc(C)cc3c2C(=O)c2ccc(O)c(I)c2)cc1 | 0.78 (≈ 1.61 µM) | > 200 | 1.56 (≈ 3.22 µM) | 3.12 (≈ 6.44 µM) | 0.78 (≈ 1.61 µM) |
| CO/N=C(\C(=O)N[C@@H]1C(=O)N2C(C(=O)O)=C(COC(C)=O)CS[C@H]12)c1csc(N)n1 [CEFOTAXIME] | 3.12 (≈ 6.85 µM) | – | 0.78 (≈ 1.71 µM) | > 200 | 3.12 (≈ 6.85 µM) |
| CC(C)(O/N=C(\C(=O)N[C@@H]1C(=O)N2C(C(=O)[O-])=C(C[n+]3ccccc3)CS[C@H]12)c1csc(N)n1)C(=O)O [CEFTAZIDIME] | 12.5 (≈ 22.9 µM) | – | 6.25 (≈ 11.4 µM) | > 200 | 0.78 (≈ 1.43 µM) |
| CC(=O)N1CCN(c2ccc(OCC3COC(Cn4ccnc4)(c4ccc(Cl)cc4Cl)O3)cc2)CC1 (centres undefined) [KETOCONAZOLE] | – | < 0.39 | – | – | – |
| Clc1ccc(COC(Cn2ccnc2)c2ccc(Cl)cc2Cl)c(Cl)c1.O=[N+]([O-])O (centres undefined) [MICONAZOLE NITRATE] | – | < 0.39 | – | – | – |
| CC1(C)S[C@@H]2[C@H](NC(=O)Cc3ccccc3)C(=O)N2[C@H]1C(=O)[O-].[Na+] [PENICILLIN G SODIUM] | 3.12 | – | < 0.39 | 0.78 | 3.12 |
| Oc1ccc(/C=C/c2cc(O)cc(O)c2)cc1 [RESVERATROL] | 25 (≈ 110 µM) | > 200 | 25 (≈ 110 µM) | 25 (≈ 110 µM) | 25 (≈ 110 µM) |
